According to publication PMC4284021 (The Journal of Pharmacy and Pharmacology, 2014):
Where “and” joins values, the source holds several entries; their conditions need not be identical. Equal entries are not always repeated. Marks after values point to notes of the source that are not given here.

Assays:
[1] = tested on: HDL-C, LDL-C, total cholesterol, triglycerides; experiment: Lipid analyses; format: in vivo, human; details: for HDL-C: Mean % change from baseline (90% CI) / HDL-C: Mean % change vs placebo (90 % CI) / LDL-C: Mean % change from baseline (90% CI) / LDL-C: Mean % change vs placebo (90 % CI) / Total cholesterol: Mean % change from baseline (90% CI) / Total cholesterol: Mean % change vs placebo (90 % CI) / Triglycerides: Mean % change from baseline (90% CI) / Triglycerides: Mean % change vs placebo (90 % CI): day 14
How it was run: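 Placebo-controlled once-daily oral capsules (10–600 mg) with a low-fat meal for 14–15 days. Total cholesterol and triglycerides were measured by enzymatic methods. HDL-C was measured after dextran sulfate precipitation and centrifugation of LDL/VLDL. LDL-C was measured by a direct assay. Change from baseline was taken to Day 14 and to 2 weeks after the last dose. Emax models (Hill coefficient 1, baseline covariate) were used for HDL-C/LDL-C; linear models for total cholesterol and triglycerides.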

[2] = tested on: apolipoproteins (apo AI, apo AII, apo B, apo E); experiment: Apolipoprotein concentrations by immunoturbidimetric methods in healthy subjects; format: in vivo, human; details: for Apo AI: Mean % change from baseline (90% CI) / Apo AI: Mean % change vs placebo (90 % CI) / Apo AII: Mean % change from baseline (90% CI) / Apo AII: Mean % change vs placebo (90 % CI) / Apo B: Mean % change from baseline (90% CI) / Apo B: Mean % change vs placebo (90 % CI) / Apo E: Mean % change from baseline (90% CI) / Apo E: Mean % change vs placebo (90 % CI) / Ratio of apo B/apo AI: Mean % change from baseline (90% CI) / Ratio of apo B/apo AI: Mean % change vs placebo (90 % CI): day 14
How it was run: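 Healthy adults took placebo or test compound (10, 100, 300, 600 mg) as capsules once daily with a low-fat meal for 14–15 days. Apo AI, AII, B and E were measured by immunoturbidimetry on a Roche Modular analyser. Values are percent change from baseline to Day 14, including all randomized subjects given at least one dose.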

## Cc1cc(C)c2c(c1)[C@@H](N(Cc1cc(C(F)(F)F)cc(C(F)(F)F)c1)c1nnn(C)n1)CCCN2C[C@H]1CC[C@H](C(=O)O)CC1 [evacetrapib]
[1]; 10 mg/day
  HDL-C: Mean % change from baseline (90% CI): 11.69 (4.39, 18.99) %
  HDL-C: Mean % change vs placebo (90 % CI): 18.02 (9.76, 26.28) ^*** %
  LDL-C: Mean % change from baseline (90% CI): −11.94 (−18.31, −5.57) %
  LDL-C: Mean % change vs placebo (90 % CI): −13.59 (−21.83, −5.35) ^** %
  Total cholesterol: Mean % change from baseline (90% CI): −4.92 (−15.93, 6.10) %
  Total cholesterol: Mean % change vs placebo (90 % CI): −4.26 (−17.58, 9.06) %
  Triglycerides: Mean % change from baseline (90% CI): −12.92 (−26.89, 1.06) %
  Triglycerides: Mean % change vs placebo (90 % CI): 5.51 (−11.39, 22.40) %
[1]; 100 mg/day
  HDL-C: Mean % change from baseline (90% CI): 59.28 (51.54, 67.02) %
  HDL-C: Mean % change vs placebo (90 % CI): 65.61 (53.34, 77.88) ^*** %
  LDL-C: Mean % change from baseline (90% CI): −24.47 (−27.68, −21.26) %
  LDL-C: Mean % change vs placebo (90 % CI): −26.13 (−32.39, −19.86) ^*** %
  Total cholesterol: Mean % change from baseline (90% CI): 6.83 (−4.18, 17.85) %
  Total cholesterol: Mean % change vs placebo (90 % CI): 7.49 (−5.83, 20.81) %
  Triglycerides: Mean % change from baseline (90% CI): −3.75 (−17.73, 10.23) %
  Triglycerides: Mean % change vs placebo (90 % CI): 14.67 (−2.22, 31.57) %
[1]; 300 mg/day
  HDL-C: Mean % change from baseline (90% CI): 75.22 (68.87, 81.58) %
  HDL-C: Mean % change vs placebo (90 % CI): 81.56 (70.90, 92.22) ^*** %
  LDL-C: Mean % change from baseline (90% CI): −26.39 (−29.92, −22.85) %
  LDL-C: Mean % change vs placebo (90 % CI): −28.04 (−34.18, −21.90) ^*** %
  Total cholesterol: Mean % change from baseline (90% CI): 15.60 (3.53, 27.67) %
  Total cholesterol: Mean % change vs placebo (90 % CI): 16.25 (2.05, 30.46) %
  Triglycerides: Mean % change from baseline (90% CI): −2.10 (−17.41, 13.21) %
  Triglycerides: Mean % change vs placebo (90 % CI): 16.32 (−1.69, 34.34) %
[1]; 600 mg, Day 14, relative to placebo
  decrease in LDL-C: 29%
[1]; 600 mg/day
  HDL-C: Mean % change from baseline (90% CI): 80.50 (73.05, 87.95) %
  HDL-C: Mean % change vs placebo (90 % CI): 87% and 86.83 (75.96, 97.71) ^*** %
  LDL-C: Mean % change from baseline (90% CI): −26.91 (−30.71, −23.11) %
  LDL-C: Mean % change vs placebo (90 % CI): −28.56 (−34.76, −22.37) ^*** %
  Total cholesterol: Mean % change from baseline (90% CI): 15.48 (7.85, 23.11) %
  Total cholesterol: Mean % change vs placebo (90 % CI): 16.13 (5.44, 26.82) ^* %
  Triglycerides: Mean % change from baseline (90% CI): −22.08 (−31.76, −12.40) %
  Triglycerides: Mean % change vs placebo (90 % CI): −3.66 (−17.22, 9.91) %
[1]; 10–600 mg, Day 14
  changes in triglycerides: no statistically significant changes
[1]; 600-mg dose group
  HDL-C change (SD) from baseline to 2 weeks after the last dose: 7.3%
  LDL-C change (SD) from baseline to 2 weeks after the last dose: −2.6%
[1]; all dose groups
  HDL-C and LDL-C after 2-week washout: returned to levels at or near baseline
[2]; 10 mg/day
  Apo AI: Mean % change from baseline (90% CI): 3.53 (−2.23, 9.30) %
  Apo AI: Mean % change vs placebo (90 % CI): 15.29 (7.74, 22.84) ^** %
  Apo AII: Mean % change from baseline (90% CI): −1.30 (−5.34, 2.73) %
  Apo AII: Mean % change vs placebo (90 % CI): 4.29 (−0.90, 9.48) %
  Apo B: Mean % change from baseline (90% CI): −8.09 (−13.41, −2.77) %
  Apo B: Mean % change vs placebo (90 % CI): −15.05 (−22.68, −7.43) ^** %
  Apo E: Mean % change from baseline (90% CI): 19.70 (5.10, 34.30) %
  Apo E: Mean % change vs placebo (90 % CI): 8.36 (−2.89, 19.60) %
  Ratio of apo B/apo AI: Mean % change from baseline (90% CI): −6.87 (−12.72, −1.02) %
  Ratio of apo B/apo AI: Mean % change vs placebo (90 % CI): −26.63 (−34.88, −18.38) ^*** %
[2]; 100 mg/day
  Apo AI: Mean % change from baseline (90% CI): 24.61 (20.07, 29.15) %
  Apo AI: Mean % change vs placebo (90 % CI): 36.37 (27.66, 45.08) ^*** %
  Apo AII: Mean % change from baseline (90% CI): 8.85 (4.69, 13.02) %
  Apo AII: Mean % change vs placebo (90 % CI): 14.44 (7.16, 21.72) ^** %
  Apo B: Mean % change from baseline (90% CI): −17.64 (−20.84, −14.43) %
  Apo B: Mean % change vs placebo (90 % CI): −24.60 (−31.28, −17.92) ^*** %
  Apo E: Mean % change from baseline (90% CI): 55.81 (36.13, 75.50) %
  Apo E: Mean % change vs placebo (90 % CI): 44.47 (14.63, 74.30) ^* %
  Ratio of apo B/apo AI: Mean % change from baseline (90% CI): −31.84 (−35.59, −28.09) %
  Ratio of apo B/apo AI: Mean % change vs placebo (90 % CI): −51.60 (−59.36, −43.83) ^*** %
[2]; 300 mg/day
  Apo AI: Mean % change from baseline (90% CI): 28.75 (23.70, 33.80) %
  Apo AI: Mean % change vs placebo (90 % CI): 40.50 (31.66, 49.34) ^*** %
  Apo AII: Mean % change from baseline (90% CI): 11.93 (7.75, 16.10) %
  Apo AII: Mean % change vs placebo (90 % CI): 17.52 (10.86, 24.17) ^*** %
  Apo B: Mean % change from baseline (90% CI): −18.85 (−22.45, −15.25) %
  Apo B: Mean % change vs placebo (90 % CI): −25.81 (−32.59, −19.04) ^*** %
  Apo E: Mean % change from baseline (90% CI): 76.75 (62.23, 91.28) %
  Apo E: Mean % change vs placebo (90 % CI): 65.40 (40.39, 90.42) ^*** %
  Ratio of apo B/apo AI: Mean % change from baseline (90% CI): −35.69 (−39.92, −31.46) %
  Ratio of apo B/apo AI: Mean % change vs placebo (90 % CI): −55.45 (−63.26, −47.63) ^*** %
[2]; 600 mg, Day 14, vs placebo
  decrease in apo B: 26% and 26.1%
  decrease in apo B/AI ratio: 56.5%
[2]; 600 mg/day
  Apo AI: Mean % change from baseline (90% CI): 29.93 (24.51, 35.35) %
  Apo AI: Mean % change vs placebo (90 % CI): 42% and 41.7% and 41.69 (32.70, 50.67) ^*** %
  Apo AII: Mean % change from baseline (90% CI): 12.91 (8.06, 17.77) %
  Apo AII: Mean % change vs placebo (90 % CI): 18.5% and 18.50 (11.71, 25.29) ^*** %
  Apo B: Mean % change from baseline (90% CI): −19.17 (−22.94, −15.41) %
  Apo B: Mean % change vs placebo (90 % CI): −26.14 (−32.97, −19.30) ^*** %
  Apo E: Mean % change from baseline (90% CI): 85.48 (65.47, 105.49) %
  Apo E: Mean % change vs placebo (90 % CI): 74.1% and 74.13 (47.95, 100.31) ^*** %
  Ratio of apo B/apo AI: Mean % change from baseline (90% CI): −36.74 (−41.23, −32.25) %
  Ratio of apo B/apo AI: Mean % change vs placebo (90 % CI): −56.50 (−64.39, −48.61) ^*** %
